A short description of this series: Toxicity liver stage against HepG2, at 10uM. Type of series: cell-based. The arrangement: test concentration 10 uM, cell line HepG2-A16-CD81EGFP. To be noted: human, HepG2-A16-CD81EGFP cells; read-out: INHIBITION
A digest of the protocol: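 Uninfected HepG2-A16-CD81EGFP cells, 3 × 10^3 per well, 1536-well, plated on prespotted compound at 10 μM final, parasite-free screening media added to match infected plates; puromycin 10 μM positive, DMSO 0.5% negative; run in parallel with 48 h PbLuc assay at 37 °C, 5% CO2; viability by CellTiter-Glo luminescence, normalized to controls.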
With `CNC(=O)c1nc(CC(=O)Nc2cccc(C(F)(F)F)c2)no1`, the cytotoxicity at 10 µM was -6.96%.
With `Cc1ccc(S(=O)(=O)NCCNc2cc(-n3cccc3)ncn2)c(C)c1` the figure was -0.817%; with `CCN(C(=O)c1nc2c(s1)CCCN2Cc1ccccc1)C(C)C`, 14.2%; with `Cc1nc(CNCC2COCc3c(-c4ccoc4)nnn3C2)cs1` (centres undefined), 8.22%.
As for `Cc1cc(NCCO)nc(N2CCCC2)c1C#N`, the figure is -7.02%; as for `CCOC(=O)Cn1cccc(S(=O)(=O)N2CCCC2)c1=O`, 13.4%.
As for `CN1C(=O)C(C)(C)COc2cc(NS(=O)(=O)Cc3ccccc3)ccc21`, the figure is -7.79%; as for `O=C(Cn1nc(C(F)(F)F)c(Cl)c1C1CC1)NN1CCOCC1`, 5.01%; as for `COc1ccc(S(=O)(=O)N2CCOC(C)(C(N)=O)C2)cc1` (centres undefined), 5.49%.
Take `O=C(C1CC1)N1CCCC(C2=Nc3ccccc3S(=O)(=O)N2)C1` (centres undefined): the cytotoxicity at 10 µM was -1.45%.
Regarding `CS(=O)(=O)N1CC(c2ccnc(Nc3ccccn3)n2)C1`, the cytotoxicity at 10 µM was 13.8%.
Take `CS(=O)(=O)c1cncnc1C1CCCN(C(=O)NCc2ccccc2)C1` (centres undefined): the cytotoxicity at 10 µM was -0.375%.
For the compound `Fc1ccccc1Oc1nccnc1C1CCCN(C2CCOCC2)C1` (centres undefined), the cytotoxicity at 10 µM was -9.4%.
Take `c1c[nH]c(CN2CCCC(Cc3ccc(NC4CCCC4)nn3)C2)n1` (centres undefined): the cytotoxicity at 10 µM was -3.95%.
`Cc1cc(CCC2CN(CC3(O)CCCCC3)CCO2)ncn1` (centres undefined): the cytotoxicity at 10 µM is 2.97%.
As for `Cc1ccc(CN(C)C(=O)c2cc3c(c(S(N)(=O)=O)c2)CCC3)o1`, the figure is -52.5%; as for `CC(O)CCN(C)C(=O)Nc1cccc(F)c1` (centres undefined), -6.16%.
As for `COc1ccc(CN2CCCC(n3cccn3)C2)c(Cl)c1OC` (centres undefined), the figure is 4.48%.
Take `CSC(C)C(=O)Nc1ccnn1-c1ccccc1C` (centres undefined): the cytotoxicity at 10 µM is -12.5%.
With `Cc1ccc(CN(C)C(=O)NCC(C)(C)S(C)(=O)=O)s1` the figure was 15.6%.
Regarding `CCCN(C(=O)CN1CCN(CC(C)O)CC1)C1=CCCCC1` (centres undefined), the cytotoxicity at 10 µM is 4.13%.
Consider `CC(CNC(=O)NCc1ccoc1)N1CCc2sccc2C1` (centres undefined), for which the cytotoxicity at 10 µM is -4.8%.
On to `CN(CC(=O)NCC(CCO)c1ccccc1)C(=O)OC(C)(C)C` (centres undefined), for which the cytotoxicity at 10 µM is -6.58%.
With `CCc1[nH]c(C2(N)CCCCC2)nc(=O)c1C`, the cytotoxicity at 10 µM came to 7.61%.
Turning to `OCCN(Cc1cccnc1)c1ccc(Cl)cn1`, the cytotoxicity at 10 µM is 31.9%.
For `CS(=O)(=O)CCN1CCc2c(ncn2C2CC2)C1`, the cytotoxicity at 10 µM is -6.06%.
With `Cc1ccc(CNC(=O)C2CCN(C(=O)c3ccccc3)CC2)n1C` the figure was 1.2%; with `Brc1ccc(C2(NCc3noc(C4CC4)n3)CCC2)cc1`, 13.3%.
With `CC(=O)N(C)CC(=O)NC1(c2ccc(Cl)c(Cl)c2)CC1` the figure was -5.57%; with `Cc1nn(CCO)c(C)c1CNC1CCc2c(F)cccc21` (centres undefined), 4.59%.
As for `CC(C)COCCC(=O)Nc1ccc2oc(=O)n(CCN(C)C)c2c1`, the figure is -7.59%; as for `CCN(CC)S(=O)(=O)N1CCCC1CC(=O)c1cccs1` (centres undefined), 3.62%.
For `CNC(=O)N1CCCCC1CCNS(C)(=O)=O` (centres undefined), the cytotoxicity at 10 µM is -3.41%.
With `COc1ccc(C)cc1CC(=O)NC1(C#N)CCOCC1` the figure was 6.18%; with `CCC(C)C(=O)NCCCn1nc(C)cc1C` (centres undefined), 0.0879%; with `c1cncc(CN(Cc2ccc3c(c2)OCCO3)CC2CCCO2)c1` (centres undefined), 1.22%.
On to `CC1CCN(C)c2ccccc2N1C(=O)c1ccc(=O)n(C)c1` (centres undefined), for which the cytotoxicity at 10 µM was -0.117%.
As for `Cc1ncccc1C(=O)Nc1cccc2c1C(=O)NC2`, the figure is 1.85%; as for `CC(C)C(=O)NCCNC(=O)C(C)OCC(F)(F)F` (centres undefined), -5.56%.
With `O=C(NCC(O)c1ccccc1C(F)(F)F)c1cccnc1` (centres undefined), the cytotoxicity at 10 µM was -2.9%.
With `Cc1cccn2cc(CN3CCCC(c4ccn[nH]4)C3)nc12` (centres undefined) the figure was -5.95%; with `CC(C)COC(C)C(=O)N1CCCCCC1` (centres undefined), 1.31%.
With `OCCOc1cc(F)ccc1NCc1nc(-c2ccoc2)no1` the figure was -46.9%; with `CS(=O)(=O)CCNCc1ccc(OCc2cscn2)cc1`, -136%; with `O=C1CN(C(=O)C2CCCOC2)CCN1Cc1ccc(Cl)cc1` (centres undefined), -152%.
With `CC(C)CCN(C)C(=O)c1cnc2c(cnn2CC(C)C)c1` the figure was -0.0554%; with `CC(C)c1cc(C(=O)NCC(O)C2CCOCC2)nn1C(C)(C)C` (centres undefined), -9.55%.
As for `O=C(COCC1CC1)Nc1ncccc1I`, the cytotoxicity at 10 µM turned out to be 22.5%.
With `CCOc1ncccc1NC(=O)N1CCC(n2cncn2)CC1` the figure was 6.64%; with `FC(F)(F)c1cccc(C2(CNCc3cc[nH]c3)CCOCC2)c1`, -6.76%.
With `Cc1cnn(CCNCCCOc2ccc(C#N)cc2)c1` the figure was -0.222%; with `CS(=O)(=O)CCOCCNc1ccc(Br)cn1`, -4.71%.
As for `COCCOc1ccc(F)cc1NCc1nc2ccccc2n1C`, the figure is 6.29%.
As to `Cc1cnccc1N1CCCN(C(=O)CCCn2ccnc2C)CC1`, the cytotoxicity at 10 µM was -5.39%.
With `O=C(Nc1nc(-c2ccccc2)ns1)N1CCN(C(=O)C2CC2)CC1` the figure was -150%; with `Cc1ccccc1C(CNc1ncnc2c1CCNC2)N(C)C` (centres undefined), 5.31%.
With `CCC[C@@H]1CN(C(=O)c2cc(-c3cccs3)n(C)n2)C[C@H]1N(C)C` the figure was -1.84%.
`CN(C)C(C(=O)NCCSc1ncn[nH]1)c1cccc(F)c1` (centres undefined): the cytotoxicity at 10 µM was -1.64%.
As for `COc1cccc(-n2c(SCC(=O)O)nnc2-c2cn[nH]c2)c1`, the figure is -6.76%; as for `Cc1ncsc1CCC(=O)N1CCCC1c1cccnc1` (centres undefined), 13.4%.
With `O=C(O)c1cn(CC2CCCN(c3nccc4occc34)C2)nn1` (centres undefined), the cytotoxicity at 10 µM is -5.17%.
On to `Cn1c(Cn2cccn2)nnc1C1CCN(Cc2cccnc2)CC1`, for which the cytotoxicity at 10 µM came out at 6.01%.
With `CN(C)c1nc2c(c(N3CCc4c(c(CO)nn4C)C3)n1)CCNC2` the figure was -5.72%.
`COc1cc(NCc2ccccc2-n2cncn2)nc(N)n1`: the cytotoxicity at 10 µM was -11%.
As for `Cc1nc(C)n(CCCn2ccnc2-c2cc3n(n2)CCCNC3)n1`, the figure is 3.71%; as for `O=C(CCc1cn[nH]c1)N1C[C@H](CO)C[C@H](CN2CCOCC2)C1`, 2.72%.
With `COCCc1noc(-c2ccc(N[C@H]3CCCCNC3=O)nc2)n1` the figure was 6.9%; with `COCCC1(CO)CCCN(C(=O)c2cc(Cl)ccc2F)C1` (centres undefined), 4.36%; with `Cc1nc(NCCSc2nnc(C)s2)c2cccnc2n1`, -0.125%.
As for `C[C@@H]1CN(C2CCN(c3ccccc3)CC2)CC[C@@]1(O)C1CCOCC1`, the figure is -10.6%; as for `O=C(c1cnc(COc2ccccc2)nc1O)N1CCOCC1`, 2.55%; as for `COCCCC1(CO)CCCN(CCS(C)(=O)=O)C1` (centres undefined), -16%.
As for `c1cc(NC2CC3(CCN(Cc4cc[nH]n4)C3)C2)ncn1` (centres undefined), the cytotoxicity at 10 µM was -4.71%.
With `N#CCCN(C(=O)CN1CCCC1c1ccsc1)c1ccccc1` (centres undefined) the figure was -8.42%; with `CN1CCOC(CN(C(=O)COc2ccccc2)c2nccs2)C1` (centres undefined), -8.18%.
As for `Cc1nn(C)c(C)c1C1CCCN1Cc1nc(-c2cccs2)no1` (centres undefined), the cytotoxicity at 10 µM was -9.43%.
As for `Cc1nc(C)n(CC2CCCN(Cc3cc(C#N)ccc3F)C2)n1` (centres undefined), the figure is -18.3%; as for `Cc1noc(CCCC(=O)NC(C)c2ccc(Cl)s2)n1` (centres undefined), -9.48%; as for `N#Cc1ccccc1N1CCCN(C(=O)CCc2ccco2)CC1`, -8.48%.
For the compound `CN(C)c1cc(CNC(=O)c2cc(F)ccc2F)ccn1`, the cytotoxicity at 10 µM was -8.35%.
With `CN(Cc1nnc2n1CCC2)C(=O)c1ccc2c(c1)OCCO2` the figure was -17.8%; with `Cc1ccc(-c2ncc(C(=O)NS(C)(=O)=O)s2)c(C)c1`, -8.91%; with `CC(NC(=O)N1CCN(c2ccccc2)CC1)c1nncn1C` (centres undefined), 2.36%.
With `Cc1nn(C)c(Cl)c1C1CCCN1C(=O)c1nccnc1N` (centres undefined), the cytotoxicity at 10 µM was -6.9%.
For the compound `O=C(NCc1ccc(-n2cncn2)nc1)c1ccc2c(c1)CCO2`, the cytotoxicity at 10 µM is -10.2%.
For the compound `O=C(NCC1CCCO1)c1cc(-c2ccncc2)c2cnccc2n1` (centres undefined), the cytotoxicity at 10 µM was found to be 1.05%.
Regarding `O=C(Nc1cccc(F)c1)C1=NOC2(CCNCC2)C1`, the cytotoxicity at 10 µM worked out at 5.19%.
As for `Cc1nc(CN2CCn3cc(CNC(=O)C4CCC4)nc3C2)cs1`, the figure is -6.52%; as for `O=C(Nc1cccnc1)[C@@H]1C[C@H]2OCC[C@H]2N(Cc2ccsc2)C1`, 2.88%; as for `COc1ccc(-c2cc(C3CCCNC3)ccn2)cc1` (centres undefined), 0.288%.
As for `O=C(Cc1cccs1)N1CCn2cc(Cn3cccn3)nc2C1`, the figure is -77.9%.
With `CC(C)c1nc(-c2cc(C(=O)NCCN(C)C)c3ccccn23)cs1` the figure was 4.77%; with `Cc1nc(CN2CCC3(CCCN(C(=O)c4cnccn4)C3)C2)cs1` (centres undefined), -147%; with `Cc1noc([C@@H]2CC[C@@H]3[C@@H](CCN3S(=O)(=O)c3cccnc3)O2)n1`, -13.1%.
As to `CCN1CC2(CC1=O)CN(Cc1cnn(C)c1)CCN(C(C)=O)C2` (centres undefined), the cytotoxicity at 10 µM is -12.5%.
On to `COCCN1CCC2(CCN(Cc3cccs3)CC2)C1=O`, for which the cytotoxicity at 10 µM was determined as 1.22%.
For the compound `COCC(=O)N1CCCn2c(CN3CCOCC3)nnc2C1`, the cytotoxicity at 10 µM is -131%.
With `CN1CC[C@]2(CN(Cc3nccs3)C[C@H]2c2ccccc2)C1=O` the figure was 10.8%.
As for `Cc1[nH]c2cc(C3CCCCN3C(=O)C3CC3)nn2c(=O)c1C` (centres undefined), the figure is -5.34%.

For the origin of these results see ChEMBL document CHEMBL4513216, “Probing the Open Global Health Chemical Diversity Library for Multistage-Active Starting Points for Next-Generation Antimalarials” (ACS Infect Dis, 2020).
